Data on 22 compounds can be found in ChEMBL document CHEMBL1143636, “A series of bisaryl imidazolidin-2-ones has shown to be selective and orally active 5-HT2C receptor antagonists” (Bioorg Med Chem Lett, 2005).

Active and inactive are the calls of the source. The rule behind the calls is not given here.

The Ki is a dissociation constant, usually derived from enzyme kinetics or from competition with a known ligand. A lower Ki goes with tighter binding. The clearance is a measure of how efficiently the substance is removed, as volume per time. Lower therefore signals inefficient removal.

Series [1] deals with 5-hydroxytryptamine receptor 2B (Homo sapiens, UniProt P41595). As to the kind of experiment: Binding affinity for human 5-hydroxytryptamine 2B receptor expressed in HEK 293 cells using [3H]5-HT. The class given is cell-based, HEK293.
5-hydroxytryptamine receptor 2B, sequence (P41595 whole entry): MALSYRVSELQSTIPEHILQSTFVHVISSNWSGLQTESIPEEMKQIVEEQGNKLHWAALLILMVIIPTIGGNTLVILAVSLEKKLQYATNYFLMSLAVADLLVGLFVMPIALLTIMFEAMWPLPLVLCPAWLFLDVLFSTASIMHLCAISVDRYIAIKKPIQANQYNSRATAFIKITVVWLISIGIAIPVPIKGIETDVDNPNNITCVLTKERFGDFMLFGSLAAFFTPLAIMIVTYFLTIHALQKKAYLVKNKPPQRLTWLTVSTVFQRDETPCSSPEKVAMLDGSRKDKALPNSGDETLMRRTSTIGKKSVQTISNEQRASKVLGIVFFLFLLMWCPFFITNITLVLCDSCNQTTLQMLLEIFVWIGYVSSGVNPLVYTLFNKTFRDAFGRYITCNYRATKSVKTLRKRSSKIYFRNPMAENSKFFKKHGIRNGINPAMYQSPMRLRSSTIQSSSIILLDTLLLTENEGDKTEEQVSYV
Series [2] addresses 5-hydroxytryptamine receptor 2A (Homo sapiens, UniProt P28223). As to the kind of experiment: Binding affinity for human 5-hydroxytryptamine 2A receptor expressed in HEK 293 cells using [3H]ketanserin. The class given is cell-based, HEK293.
The target of series [3] is T1, 5-hydroxytryptamine receptor 2C (Homo sapiens, UniProt P28335).
T1 sequence (P28335 whole entry): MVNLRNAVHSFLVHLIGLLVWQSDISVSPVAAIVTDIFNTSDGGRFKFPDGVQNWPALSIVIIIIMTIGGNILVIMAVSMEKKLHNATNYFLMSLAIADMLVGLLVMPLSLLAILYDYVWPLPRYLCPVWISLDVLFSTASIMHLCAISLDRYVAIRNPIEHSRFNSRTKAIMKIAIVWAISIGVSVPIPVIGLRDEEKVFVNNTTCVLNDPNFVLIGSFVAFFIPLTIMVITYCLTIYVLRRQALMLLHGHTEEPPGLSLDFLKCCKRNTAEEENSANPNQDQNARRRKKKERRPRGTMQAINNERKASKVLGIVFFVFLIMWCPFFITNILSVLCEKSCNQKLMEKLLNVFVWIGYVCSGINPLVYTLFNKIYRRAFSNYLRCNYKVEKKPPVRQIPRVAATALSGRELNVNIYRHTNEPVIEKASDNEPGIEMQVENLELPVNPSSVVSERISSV
As to the kind of experiment: Binding affinity for human 5-hydroxytryptamine 2C receptor expressed in HEK 293 cells using [3H]mesulergine. The class given is cell-based, HEK293.

A short description of series [4]: In vivo clearance in rat was determined. The class given is ADME, organism-based.
Series [5] concerns Rattus norvegicus. As to the kind of experiment: Percentage reversal at 10 mg/kg po of mCPP (7 mg/kg i.p.) induced hypolocomotion. In kind it is functional. A digest of the protocol:
(§1)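 Rats were given the test compound orally at 10 mg/kg. mCPP, a 5-HT2C agonist, was given at 7 mg/kg ip 20 min before testing to induce hypolocomotion. The read-out was the percentage reversal of mCPP-induced hypolocomotion.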

For series [6], the system named is Rattus norvegicus. As to the kind of experiment: Percentage reversal at 10 mg/kg po of mCPP (7 mg/kg i.p.) induced hypolocomotion; in active. In kind it is functional, organism-based. On the set-up: dose 10 mg/kg. A digest of the protocol: as §1
Series [7] deals with Rattus norvegicus. As to the kind of experiment: Dose of compound required to reverse mCPP (7 mg/kg i.p.) induced hypolocomotion by 50%. The class given is functional. In outline: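 In rats, hypolocomotion was induced with the 5-HT2C agonist mCPP at 7 mg/kg ip, given 30 min pretest. The value is the compound dose that reversed the mCPP-induced hypolocomotion by 50%.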
For series [8], the system named is Rattus norvegicus. As to the kind of experiment: Percentage reversal at 10 mg/kg po of mCPP (7 mg/kg i.p.) induced hypolocomotion; IA = in active. The class given is functional, organism-based. On the set-up: dose 10 mg/kg. In outline: as §1

5-hydroxytryptamine receptor 2A, sequence (P28223 whole entry): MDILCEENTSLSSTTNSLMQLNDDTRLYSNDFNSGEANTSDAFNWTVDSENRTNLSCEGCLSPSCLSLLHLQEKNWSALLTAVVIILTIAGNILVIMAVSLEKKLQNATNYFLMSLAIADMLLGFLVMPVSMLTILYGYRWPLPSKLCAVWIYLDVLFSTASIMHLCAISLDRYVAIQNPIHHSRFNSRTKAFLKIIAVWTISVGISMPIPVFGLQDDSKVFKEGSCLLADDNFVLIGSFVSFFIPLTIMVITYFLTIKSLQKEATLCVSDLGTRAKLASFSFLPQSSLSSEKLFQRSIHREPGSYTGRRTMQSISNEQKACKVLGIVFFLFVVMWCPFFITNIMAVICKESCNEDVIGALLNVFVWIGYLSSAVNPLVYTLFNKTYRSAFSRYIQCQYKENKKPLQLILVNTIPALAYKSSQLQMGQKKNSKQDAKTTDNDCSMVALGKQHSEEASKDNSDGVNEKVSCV

For `COc1ccc(N2CCN(c3ccc(Cl)c(Cl)c3)C2=O)cc1OCCN1CCCCC1`, the results for the inhibitory constant (Ki) in series [1], in series [2] and in series [3] were 316 nM, 631 nM and 0.794 nM, respectively. The compound also gave a clearance in series [4] of 45 mL/min/kg. In series [5], the Reversal is 75%.

Consider `O=C1N(c2ccc(OCc3ccccn3)nc2)CCN1c1ccc(Cl)c(Cl)c1`, for which the Ki was over 6310 nM in series [1], over 10000 nM in series [2] and 398 nM in series [3].

Consider `COc1ccc(N2CC(=O)N(c3cccc(F)c3)C2=O)cc1OCCN1CCCCC1`, for which the Ki in series [1] is over 6310 nM; in series [2], over 10000 nM; in series [3], 50.1 nM.

On to `COc1ccc(-n2ccn(-c3cccc(F)c3)c2=O)cc1OCCN1CCCCC1`, for which the results for the Ki in series [1], in series [2] and in series [3] were 2000 nM, over 1000 nM and 6.31 nM, respectively. The Reversal entry in series [6] was “inactive”.

For `Cc1cc2c(cc1Cl)N(C(=O)Nc1ccc(Oc3cccnc3C)nc1)CC2` [SB-242084], the ID50 in series [7] amounted to 2 mg/kg.

In the case of `COc1ccc(N2CCN(c3ccc(Cl)c(Cl)c3)C2=O)cc1OCCN1CCOCC1`, the figures for the Ki in series [1], in series [2] and in series [3] were 316 nM, over 5010 nM and 3.16 nM, respectively. In addition, the Reversal in series [5] is 7%.

In the case of `Cc1cc2c(cc1C(F)(F)F)N(C(=O)Nc1ccc(OCc3ccccn3)nc1)CC2`, the ID50 in series [7] was found to be 1 mg/kg.

Consider `COc1ccc(N2CCN(c3ccccc3Cl)C2=O)cc1OCCN1CCCCC1`, for which the Ki was over 7940 nM in series [1], 3980 nM in series [2] and 31.6 nM in series [3].

Take `COc1ccc(N2CCN(c3cccc(F)c3)C2=O)cc1OCCN1CCOCC1`: the inhibition constant Ki is 794 nM in series [1], over 6310 nM in series [2] and 12.6 nM in series [3]. Besides, in series [4], the clearance is over 120 mL/min/kg. Moreover, in series [5], the Reversal is 10%.

Turning to `COc1ccc(N2CCN(c3ccc(Cl)c(Cl)c3)C2=O)cc1OCCN(C)C`, the inhibition constant (Ki) in series [2] is 501 nM; in series [3] it was 1.26 nM. Moreover, in series [6], the Reversal result is “inactive”.

Consider `COc1ccc(N2CCN(c3cc(F)cc(F)c3)C2=O)cc1OCCN1CCCCC1`, for which the Ki in series [1] is over 5010 nM; in series [2] it was over 10000 nM; in series [3], 1 nM. In series [5], the Reversal is listed as 40%.

With `COc1ccc(N2CCN(c3cccc(F)c3)C2=O)cc1OCCN(C)C`, the Ki was 1580 nM in series [1], 2510 nM in series [2] and 3.98 nM in series [3]. In addition, in series [5], the Reversal is 40%.

For `O=C1N(c2ccc(OCCN3CCCCC3)nc2)CCN1c1ccc(Cl)c(Cl)c1`, the Ki was 158 nM in series [1], 1000 nM in series [2] and 25.1 nM in series [3].

Take `COc1ccc(N2CCN(c3ccc(C)c(C(F)(F)F)c3)C2=O)cc1OCCN1CCOCC1`: the inhibitory constant (Ki) in series [1] was 126 nM; in series [2], 3160 nM; in series [3], 7.94 nM. For the same compound, the Reversal entry in series [6] was “inactive”.

On to `COc1ccc(-n2ccn(-c3cc(F)cc(F)c3)c2=O)cc1OCCN1CCCCC1`, for which the values for the Ki in series [1], in series [2] and in series [3] were over 7940 nM, over 10000 nM and 7.94 nM, respectively.

On to `COc1ccc(N2CCN(c3cccc(F)c3)C2=O)cc1OCCO`, for which the figures for the Ki in series [1], in series [2] and in series [3] were 1260 nM, over 10000 nM and 1260 nM, respectively.

`Cc1cc2c(cc1C(F)(F)F)N(C(=O)Nc1ccc(Oc3cccnc3C)nc1)CC2` [SB-243213] gave an ID50 in series [7] of 0.7 mg/kg.

Turning to `COc1ccc(N2CCN(c3ccc(C)c(C(F)(F)F)c3)C2=O)cc1OCCN1CCCCC1`, the Ki in series [1] was 79.4 nM; in series [2], 398 nM; in series [3], 2 nM. Moreover, the Reversal entry in series [6] is “inactive”.

Regarding `COc1ccc(N2CCN(c3cccc(F)c3)C2=O)cc1OCCN1CCCCC1`, the inhibition constant (Ki) was 501 nM in series [1], 2000 nM in series [2] and 1.58 nM in series [3]. In series [4], this compound registered a clearance of over 120 mL/min/kg. Besides, the Reversal in series [5] is recorded as 7%.

In the case of `COc1cc2c(cc1OCCN1CCCCC1)N(C(=O)/C=C/c1ccccc1Cl)CC2`, the inhibitory constant (Ki) in series [1] was 126 nM; in series [2] it was 398 nM; in series [3], 0.631 nM. For the same compound, the Reversal in series [5] worked out at 71%.

Turning to `COc1ccc(N2CCN(c3ccccc3)C2=O)cc1OCCN1CCCCC1`, the inhibition constant Ki in series [1] is 1260 nM; in series [2], 2510 nM; in series [3], 1.26 nM. Moreover, the Reversal result in series [6] was “inactive”.

Consider `COc1ccc(N2CCN(c3cccc(Cl)c3Cl)C2=O)cc1OCCN1CCCCC1`, for which the inhibition constant Ki in series [1] is 1260 nM; in series [2] it was 1580 nM; in series [3], 10 nM. In addition, the Reversal result in series [8] was “inactive”.
